AF4-AF9 inh: inhibitors of AF4 peptide binding to AF9, primary screen, biochemical, AlphaScreen, biotin-AF4 peptide, FLAG-AF9, single point; inhibition, % at 10 µM; 350,000 compounds, 0.47% hits; Protein AF-9 (Homo sapiens), P42568; AID 651704, 2012;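 active = every replicate reaching a set inhibition limit, whatever the replicate mean, cut at about 25% in these data; inconclusive = mean inhibition reaches that limit but some replicates miss it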;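 note: 0% = plate neutral control median and 100% = total signal loss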
Target sequence (P42568 whole entry, looked up): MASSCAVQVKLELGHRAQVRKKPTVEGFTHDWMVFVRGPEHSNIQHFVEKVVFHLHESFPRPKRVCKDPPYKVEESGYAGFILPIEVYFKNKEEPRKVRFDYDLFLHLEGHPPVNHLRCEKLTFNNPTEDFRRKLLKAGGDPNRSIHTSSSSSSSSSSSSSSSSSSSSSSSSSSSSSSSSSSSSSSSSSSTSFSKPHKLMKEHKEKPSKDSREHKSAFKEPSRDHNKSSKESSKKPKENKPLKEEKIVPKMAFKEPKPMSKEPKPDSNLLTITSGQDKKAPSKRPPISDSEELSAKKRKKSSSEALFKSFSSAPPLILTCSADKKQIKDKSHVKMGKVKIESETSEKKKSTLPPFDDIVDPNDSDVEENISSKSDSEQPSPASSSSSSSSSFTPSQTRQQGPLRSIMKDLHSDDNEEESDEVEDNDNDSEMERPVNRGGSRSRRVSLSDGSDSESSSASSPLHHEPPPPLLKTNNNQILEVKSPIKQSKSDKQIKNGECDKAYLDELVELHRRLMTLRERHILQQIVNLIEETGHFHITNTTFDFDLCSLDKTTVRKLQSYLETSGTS
SIRT5 inh: SIRT5 desuccinylase inhibitors, primary screen, biochemical, fluorescence imaging, single point, set 5; NAD-dependent protein deacylase sirtuin-5, mitochondrial (Homo sapiens), Q9NXA8; inhibition, % at 15 µM; Purified SirT5, succinyl-peptide AMC, trypsin-coupled fluorescence; 330,000 compounds, 1.1% hits; in the data active = inhibition above about 15%; inconclusive = no clear call, values can overlap the other calls
CaV13 ICDI inh: Disruptors of the CACNA1D IQ motif to Ca2+-dependent inactivation inhibitor domain association, primary screening, Förster resonance energy transfer in intact living …. inhibition, % at 12.3 µM. 340,000 compounds, 0.098% hits. AID 743397. HEK cells, CFP/YFP FRET ICDI-IQ, plate reader, 10 min; percent FRET-ratio fall versus neutral wells;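 active = mean replicate inhibition of at least 30% and at least 1% of replicates passing that level; inconclusive = only one of the two criteria is met; inactive = neither criterion is met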;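 note: 0% = median of the neutral control wells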
S100A4 MyoIIA: inhibitors of S100A4-myosin IIA peptide binding, primary screen, biochemical, fluorescence polarization, TAMRA-MyoIIA peptide; inhibition, % at 10.7 µM; 360,000 compounds, 0.14% hits;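 active = mean inhibition of at least 70% across replicates, with every replicate also reaching that level; inconclusive = mean inhibition reaches 70% but some replicates fall short; inactive = mean inhibition below 70%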
Target sequence (P26447 whole entry, looked up): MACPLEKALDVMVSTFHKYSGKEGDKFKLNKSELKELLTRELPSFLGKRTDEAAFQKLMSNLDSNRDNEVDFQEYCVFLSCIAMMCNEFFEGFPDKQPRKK
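Material: S100A4 monomer protein | Medium: HEPES pH 7.2 with CaCl2, KCl, NaCl, DTT, Triton | Reagent: Labelled myosin peptide probe, 5 nM | Doses: One dose per compound | Times: 5 min incubation before reading | Benchmarks: Neutral control DMSO, positive control TFP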
DENV2 CPE: inhibitors of DENV2 cytopathic effect, primary screen, cell-based, plate reader, single concentration | AID 651640, 2012 | DENV2-infected cells, cytopathic effect rescue | CPE inhibition, % at 9.99 µM | 350,000 compounds, 1.7% hits; in the data active = CPE inhibition above about 20%, passing the limit was not always enough; inconclusive = no clear call, values can overlap the other calls; tested in BHK-21 cells;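 note: 0% = median of neutral control wells and 100% = median of positive control wells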
Numbers without * were called inactive; ? = inconclusive; nt = not tested or not shown. Rows were chosen to be rich in hits. Some 2.7% of all compounds tested hit in one or more screens of this group.

SMILES | AF4-AF9 inh | SIRT5 inh | CaV13 ICDI inh | S100A4 MyoIIA | DENV2 CPE
C[C@@H]1CN([C@@H](C)CO)C(=O)c2ccccc2-c2ccccc2CO[C@H]1CN(C)S(=O)(=O)c1ccc(Cl)cc1 | 12 | 15* | nt | 3 | 0
C[C@H](CO)N1C[C@H](C)[C@@H](CN(C)C(=O)Nc2ccc(F)cc2)Oc2ncc(C#C[C@@H](C)O)cc2C1=O | -1 | -6 | nt | -13 | 3
Cc1ccc(S(=O)(=O)N(C)C[C@@H]2Oc3ccc(NC(=O)Nc4cccc5ccccc45)cc3CC(=O)N([C@@H](C)CO)C[C@H]2C)cc1 | 0 | 1 | nt | 1 | -5
CCCNC(=O)N1[C@H](C#N)[C@H](c2ccc(C#Cc3cccc(F)c3)cc2)[C@H]1CO | -3 | 3 | nt | 6 | -18
C[C@@H]1CN([C@H](C)CO)C(=O)c2cccc(NC(=O)Nc3ccc(C(F)(F)F)cc3)c2O[C@@H]1CN(C)C(=O)Nc1ccccc1 | 4 | 2 | nt | 4 | 43*
C=CC[C@@H](CC(=O)N[C@H](CO)Cc1ccccc1)C(=O)N[C@@H](COC(=O)[C@@H](CC=C)CC(=O)OC(C)(C)C)Cc1ccccc1 | -2 | 18* | -3 | 21 | 0
CO[C@@H]1CN(C)C(=O)c2ccc(NC(=O)Nc3c(C)noc3C)cc2OC[C@@H](C)N(CCC(F)(F)F)C[C@H]1C | -11 | 8 | nt | -1 | -2
O=S(=O)(Cc1ccccc1)NCC[C@@H]1CC[C@H](NS(=O)(=O)c2ccccc2)[C@H](CO)O1 | 0 | -2 | nt | -11 | -4
S=c1[nH]nc(-c2ccccc2Cl)n1/N=C/C=C/c1ccco1 | 47* | -2 | -4 | 2 | -4
COc1ccc2c3c([nH]c2c1)[C@@H](CO)N(C(=O)c1cccnc1)CC31CN(Cc2ccccc2)C1 | 13 | 1 | nt | -8 | 35*
C[C@@H]1CN([C@H](C)CO)S(=O)(=O)c2ccc(-c3ccc(C#N)cc3)cc2O[C@H]1CN(C)Cc1cccc(F)c1 | 2 | 3 | nt | -2 | 0
COc1ccc2c3c(n(C)c2c1)[C@H](CO)N(C(=O)Cc1ccccn1)CC31CN(CC2CCCCC2)C1 | 26* | nt | nt | 6 | 7
Cn1cnc(S(=O)(=O)N[C@H]2CC[C@@H](CC(=O)Nc3ccccc3)O[C@@H]2CO)c1 | -3 | 34* | nt | -8 | -2
C[C@@H]1CCCCO[C@@H](CN(C)Cc2ccc(C(F)(F)F)cc2)[C@@H](C)CN([C@@H](C)CO)C(=O)c2cc(NC(=O)CCC(F)(F)F)ccc2O1 | 3 | 8 | nt | 8 | -3
C[C@H](CO)N1C[C@H](C)[C@H](CN(C)C(=O)Nc2cccc3ccccc23)OCCCC[C@H](C)Oc2ccc(NC(=O)NC3CCCCC3)cc2C1=O | -2 | 10 | nt | -4 | 5
CCc1nc(SCC(=O)c2ccccc2)c2ccccc2n1 | 0 | nt | 39* | 4 | -5
CO[C@@H]1CN(C)C(=O)c2cc(NC(=O)C3CC3)ccc2OC[C@@H](C)N(C(=O)Cc2ccccn2)C[C@@H]1C | -10 | 10 | nt | 4 | 18
COC(=O)c1ccc(C)c(NC(=O)CSc2sc3c(O)cc(=O)[nH]c3c2C#N)c1 | -1 | 19* | -3 | -6 | 2
COc1ccc(NC(=O)Nc2ccc3c(c2)CC(=O)N([C@H](C)CO)C[C@@H](C)[C@H](CN(C)Cc2ccc(C(=O)Nc4ccccc4N)cc2)O3)cc1 | -3 | 0 | nt | 67 | 55*
CCOC(=O)c1cnc2ccc(OC)cc2c1Nc1ccc2c(c1)OCCO2 | nt | nt | 0 | nt | nt
COc1ccc(S(=O)(=O)Nc2ccc3c(c2)C(=O)N([C@@H](C)CO)C[C@@H](C)[C@H](CN(C)S(C)(=O)=O)OCCCC[C@@H](C)O3)cc1 | -5 | -8 | nt | 8 | -5
Brc1ccc(N/N=C(/N=Nc2nn[nH]n2)c2ccccc2)cc1 | 41* | 9 | 2 | 3 | 2
C[C@H]1c2cccc(O)c2C(O)=C2C(=O)[C@]3(O)C(O)=C(C(N)=O)C(=O)[C@@H](N(C)C)C3[C@@H](O)C21 (some centres not stated) | 7 | 2 | -6 | -3 | ?
CCc1c(C)nc(N2CCN(c3ccc(F)cc3)CC2)[nH]c1=O | -8 | 0 | -3 | 3 | -1
Cc1ccc(C2(C)NC(=O)N(CC(=O)Nc3ccccc3C(=O)NC3CCCC3)C2=O)cc1 (configuration not stated) | 1 | 0 | -5 | -2 | 62*
SMILES | AF4-AF9 inh | SIRT5 inh | CaV13 ICDI inh | S100A4 MyoIIA | DENV2 CPE
CC(C)CC#Cc1cnc2c(c1)C(=O)N([C@@H](C)CO)C[C@H](C)[C@H](CN(C)Cc1cncnc1)O2 | -4 | 2 | nt | 8 | -4
C[C@@H]1CN([C@H](C)CO)C(=O)c2cc(NC(=O)Nc3ccc(C(F)(F)F)cc3)ccc2O[C@@H]1CN(C)C(=O)Nc1ccc2c(c1)OCO2 | 1 | 15* | nt | -1 | 18
Oc1c(N=Nc2nn[nH]n2)ccc2ccccc12 | 3 | 6 | -5 | 38 | 69*
Cn1nnnc1Sc1ccc([N+](=O)[O-])cc1Cl | 2 | 17* | -7 | 7 | nt
CN(C)c1ccc(C2C3CCCc4ccccc4C3=NN2C)cc1 (configuration not stated) | 30* | -2 | -5 | 0 | 0
COc1ccc(CNC(=O)C(C)N2C(=O)NC3(CCCCCCC3)C2=O)cc1 (configuration not stated) | -18 | -1 | -8 | 2 | 87*
CCS(=O)(=O)Nc1ccc2c(c1)C(=O)N(C)C[C@H](OC)[C@@H](C)CN(C(=O)C1CC1)[C@@H](C)CO2 | 0 | 1 | nt | 3 | -1
COCC(=O)N(C)C[C@H]1N[C@@](Cc2ccccc2)(C(=O)OC)[C@H]2C(=O)N(C)C(=O)[C@@H]12 | 0 | -3 | -7 | -1 | 0
COCCNC(=O)c1ccc(CS(=O)(=O)c2c(Cl)cccc2Cl)o1 | -3 | nt | -4 | -4 | 58*
CCCNC(=O)Nc1ccc2c(c1)C(=O)N(C)[C@@H]1CC[C@@H](CC(=O)NCc3ccccc3)O[C@@H]1CO2 | -11 | -4 | nt | 8 | 56*
CCCN1CCc2c(sc(NC(=O)C3CCN(S(=O)(=O)c4cccs4)CC3)c2C(N)=O)C1 | 4 | 2 | 34* | -2 | 9

Compound activity from PubChem.
